PMC5521815 (ACS chemical biology, 2016)
“Also recorded” adds a separate entry of the source.

How the values were obtained:
[1] = test system: Pseudomonas aeruginosa; conditions: result in words; cited from earlier work
[2] = test system: human RBC; test: Hemolysis of human RBCs; type: cell-based; conditions: result in words; for Hemolysis, propensity to lyse human RBCs: 1x10^8 human RBC/ml, 100 μM peptide, 37° C, 1 hour; for Selectivity (antimicrobial activity relative to host cell toxicity): represented by hemolysis at 100 μM peptide
[3] = test system: Staphylococcus aureus strain ATCC 25923; test: Broth dilution MIC; type: cell-based; conditions: absence of RBCs; 5x10^5 CFU/ml, overnight 37°C; result in words
[4] = test system: Escherichia coli strain ATCC 25922; test: Broth dilution MIC; type: cell-based; conditions: result in words; for Activity (MIC) in broth dilution against E. coli: absence of RBCs, 5x10^5 CFU/ml, overnight 37°C
[5] = test system: E. coli; test: Radial diffusion assay in the presence of RBCs and/or serum; type: cell-based, Escherichia coli; conditions: RBCs up to 1x10^9 cells/ml, 30 min 37°C; result in words
Procedure, shortened: (§1)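 Log-phase (TSB) E. coli ATCC 25922 or S. aureus ATCC 25923, 8 × 10^6 CFU in 20 mL underlay agarose with 3 mm wells. Test peptide at 20 μM was preincubated 30 min at 37 °C with washed human O+ RBCs and/or filtered serum at 2–20% of whole blood (1 × 10^8–1 × 10^9 cells/mL). 10 μL per well, 3 h at 37 °C, overlay, overnight; inhibition zones imaged.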

[6] = test system: Staphylococcus aureus strain ATCC 25923; conditions: result in words; cited from earlier work
[7] = test system: Escherichia coli strain ATCC 25922; conditions: result in words; cited from earlier work
[8] = test system: S. aureus; test: Radial diffusion assay in the presence of RBCs; type: cell-based, Staphylococcus aureus; conditions: RBCs up to 1x10^9 cells/ml, 30 min 37°C; result in words
Procedure, shortened: as §1

[9] = test system: E. coli; test: Number of bound peptides required to kill E. coli; type: cell-based, Escherichia coli; conditions: calculated from sterilization limit and binding curve

RRWVRRVRRWVRRVVR-VVRRWVRR [WLBU2]
Activity in whole blood against Pseudomonas aeruginosa [1]: retained activity in whole blood

melittin
Hemolysis, propensity to lyse human RBCs [2]: highly hemolytic | Selectivity (antimicrobial activity relative to host cell toxicity) [2]: completely non-selective; also recorded: least selective peptide by far | Selectivity (antimicrobial activity relative to host cell toxicity) ([2]; listed as Melittin): entirely non-selective

GIGKFLKKAKK-FGKAFVKILKK-NH2 [MSI-78]
Selectivity (antimicrobial activity relative to host cell toxicity) [2]: moderately high selectivity

GIGKFLHSAKKFGK-AFVGEIMNS [magainin II]
Activity (MIC) in broth dilution against S. aureus [3]: active only against E. coli | Activity (MIC) in broth dilution against E. coli [4]: active only against E. coli | Hemolysis, propensity to lyse human RBCs [2]: near zero propensity to lyse dilute human RBCs | Selectivity (antimicrobial activity relative to host cell toxicity) [2]: highly selective

RRGWALRLVLAY-NH2 [ARVA-L]
Host cell effect on MIC without preincubation with host cells ([4]; compared with preincubation, organism not stated): much smaller | Selectivity (antimicrobial activity relative to host cell toxicity) [2]: fair selectivity

[H]/N=C(/N)N[C@H]1[C@H](O)[C@@H](O)[C@H](O[C@@H]2O[C@@H](C)[C@](O)(C=O)[C@H]2O[C@@H]2O[C@@H](CO)[C@H](O)[C@@H](O)[C@@H]2NC)[C@@H](N/C(N)=N\[H])[C@@H]1O [streptomycin]
Effect of preincubation with RBCs on radial diffusion activity [5]: not affected significantly

ILPWKWPWWPWRR-NH2 [indolicidin]
Selectivity (antimicrobial activity relative to host cell toxicity) [2]: poor selectivity; also recorded: very poor selectivity

KWKLFKKIEKVGQN-IRDGIIKAGPAVAVVGQATQIAK [cecropin A]
Activity (MIC) in broth dilution against S. aureus [3]: not against S. aureus | Activity (MIC) in broth dilution against E. coli [4]: highly active | Hemolysis, propensity to lyse human RBCs [2]: near zero propensity to lyse dilute human RBCs | Selectivity (antimicrobial activity relative to host cell toxicity) [2]: highly selective; also recorded: most selective in our set

LLGDFFRKSKEKIGKEFKRIVQRIKDFLRNLVPRTES [LL-37]
Activity in sterilization assay against S. aureus (known) [6]: undetectable against S. aureus | Activity in sterilization assay against E. coli (known) [7]: poor against E. coli

CN[C@H](CC(C)C)C(=O)N[C@H]1C(=O)N[C@@H](CC(N)=O)C(=O)N[C@H]2C(=O)N[C@H]3C(=O)N[C@H](C(=O)N[C@H](C(=O)O)c4cc(O)cc(O)c4-c4cc3ccc4O)[C@H](O)c3ccc(c(Cl)c3)Oc3cc2cc(c3O[C@@H]2O[C@H](CO)[C@@H](O)[C@H](O)[C@H]2O[C@H]2C[C@](C)(N)[C@H](O)[C@H](C)O2)Oc2ccc(cc2Cl)[C@H]1O [vancomycin]
Effect of preincubation with RBCs on radial diffusion activity [8]: not affected significantly

RRGWALRLVLAY-NH2 [ARVA]
Bound peptides per bacterial cell required for sterilization (no surviving CFUs) [9]: > 1x10^8 peptides per bacterial cell
